Experimental data as given in ChEMBL document CHEMBL5352422, “Development of l-Dopa-containing diketopiperazines as blood-brain barrier shuttle” (Eur J Med Chem, 2022).
Converted amounts (≈) assume the structure as drawn. The source made the active and inactive calls. No cut-off for these calls is given here.

Key:
PC-12 [1] = assay: Inhibition of MPP+ induced ROS production in rat PC-12 cells at 100 nM preincubated with compound for 24 hrs followed by MPP+ treatment for 24 hrs by DCFH-DA staining based fluorescence method; settings: time 48.0 hrs
[2] = Genotoxicity in human Lymphocyte assessed as sister chromatid exchange measured per cells at 500 nM incubated for 72 hrs giemsa staining based fluorescence method (reference value: 6.6 to 14.3); type: toxicity, cell-based; settings: 0.5 µM
[3] = Stability of the compound in stimulated gastric fluid at 10 mg/ml pepsin by measuring observed rate constant measured upto 60 mins by HPLC analysis; type: ADME; settings: simulated gi fluid, 1 h
Procedure, shortened: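 USP simulated gastric fluid containing pepsin, preheated, in a 37 °C shaking water bath. Samples at 0, 15, 30 and 60 min were deproteinized with ice-cold acetonitrile containing 0.5% formic acid, centrifuged at 4 °C, filtered and analyzed by HPLC. Means of three experiments.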

[4] = Induction of DNA damage in rat Cerebral cortex cell assessed as total DNA damage score at 500 nM incubated for 24 hrs by Comet assay (reference value: 36.8 to 89.2); type: functional, Cerebral cortex neuron
PC-12 [5] = assay: Inhibition of MPP+ induced GSH level in rat PC-12 cells at 100 nM preincubated with compound for 24 hrs followed by MPP+ treatment for 24 hrs by DTNB reagent based analysis; type: functional, cell-based; settings: time 48.0 hrs
[6] = Induction of DNA damage in Primary human whole blood cell assessed as total DNA damage score at 10 nM incubated for 24 hrs by Comet assay (reference value: 35.4 to 77.9); type: functional
[7] = Antioxidant activity against rat Cerebral cortex cell assessed as H2O2 equivalent of total oxidative stress at 50 nM incubated for 24 hrs (0.7 to 2.3 micromolequiv/L); type: functional, Cerebral cortex neuron
[8] = Antioxidant activity against rat Cerebral cortex cell assessed as trolox equivalent of total antioxidant capacity at 100 nM incubated for 24 hrs (14.7 to 27.5 mmolequiv/L ); type: functional, Cerebral cortex neuron
[9] = Induction of DNA damage in Primary human whole blood cell assessed as total DNA damage score at 50 nM incubated for 24 hrs by Comet assay (reference value: 35.4 to 77.9); type: functional
[10] = Stability of the compound in phosphate buffer assessed as chemical hydrolysis by measuring half life at pH 7.4; type: physicochemical
Procedure, shortened: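 Chemical hydrolysis at 37 °C in hydrochloric acid buffer pH 1.2 or phosphate buffer pH 7.4. Remaining compound followed by HPLC with UV detection. t1/2 and k_obs are means of three experiments ± SD.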

[11] = Apparent permeability of the compound across apical side to basolateral side in human Caco-2 cells measured upto 180 mins by HPLC analysis; type: ADME, cell-based
[12] = Antioxidant activity against rat Cerebral cortex cell assessed as trolox equivalent of total antioxidant capacity at 10 nM incubated for 24 hrs (14.7 to 27.5 mmolequiv/L ); type: functional, Cerebral cortex neuron
[13] = Solubility of the compound in water by HPLC-UV analysis; type: physicochemical
[14] = Stability of the compound in stimulated intestinal fluid at 10 mg/ml pancreatin by measuring observed rate constant measured upto 180 mins by HPLC analysis; type: ADME; settings: simulated gi fluid, 3 h
Procedure, shortened: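 USP simulated intestinal fluid containing pancreatin, in a 37 °C shaking water bath. Samples at 0, 60, 120 and 180 min were quenched with ice-cold acetonitrile containing 0.5% formic acid, centrifuged at 4 °C for 10 min, filtered and analyzed by HPLC. Means of three experiments ± SD.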

[15] = Induction of DNA damage in Primary human whole blood cell assessed as total DNA damage score at 500 nM incubated for 24 hrs by Comet assay (reference value: 35.4 to 77.9); type: functional
[16] = Induction of DNA damage in Primary human whole blood cell assessed as total DNA damage score at 250 nM incubated for 24 hrs by Comet assay (reference value: 35.4 to 77.9); type: functional
[17] = Induction of DNA damage in rat Cerebral cortex cell assessed as 8-OH-dG adducts formation at 100 nM incubated for 24 hrs by […] (reference value: 0.14 to 1.92 pg/ml); type: functional, Cerebral cortex neuron
PC-12 [18] = assay: Cytoprotective activity against MPP+ induced cell death in rat PC-12 cells at 10 to 500 nM preincubated with compound for 24 hrs followed by MPP+ exposure for 24 hrs by MTT assay; type: functional, cell-based; settings: dose 10-500 nM, time 48.0 hrs
Procedure, shortened: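 PC12 cells in RPMI with horse and fetal calf serum on polylysine-coated flasks. Pretreated 24 h with compound (10–500 nM), then 25 µM MPP+ for a further 24 h. MTT formazan solubilized in SDS/HCl, read at 550 nm. Expressed as % of untreated control absorbance; n = 3, mean ± SD.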

[19] = Cytotoxicity against Primary human whole blood cell at 10 to 500 nM incubated for 24 hrs by MTT assay; type: toxicity, cell-based; settings: 0.5 µM, dose 10-500 nM
Procedure, shortened: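 Primary cultures (rat fetal cortical neurons; human whole-blood cultures with phytohemagglutinin) exposed to aqueous compound at 10–500 nM for 24 h at 37 °C. Then incubated with 0.7 mg/mL MTT for 30 min at 37 °C, formazan extracted with isopropanol/formic acid 95:5, read at 560 nm. Control formazan = 100% viability. Mitomycin C 10^-7 M as positive control; n = 4.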

[20] = Genotoxicity in human Lymphocyte assessed as micronuclei formation measured per 1000 cells at 100 nM incubated for 72 hrs giemsa staining based analysis (reference value: 4.5 to 17.9); type: toxicity, cell-based; settings: 0.1 µM
Procedure, shortened: (§1)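 Human whole-blood lymphocyte cultures with phytohemagglutinin, incubated with compound for 72 h at 37 °C. Cytochalasin B added at 44 h. Cells fixed in ice-cold methanol/acetic acid 1:1, cytospun, Giemsa-stained. At least 1000 binucleated lymphocytes per concentration scored for micronuclei by one observer.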

[21] = Antioxidant activity against Primary human whole blood cell assessed as trolox equivalent of total antioxidant capacity at 10 nM incubated for 24 hrs (19.3 to 32.5 mmolequiv/L ); type: functional
[22] = Antioxidant activity against rat Cerebral cortex cell assessed as H2O2 equivalent of total oxidative stress at 100 nM incubated for 24 hrs (0.7 to 2.3 micromolequiv/L); type: functional, Cerebral cortex neuron
[23] = Antioxidant activity against rat Cerebral cortex cell assessed as H2O2 equivalent of total oxidative stress at 250 nM incubated for 24 hrs (0.7 to 2.3 micromolequiv/L); type: functional, Cerebral cortex neuron
[24] = Genotoxicity in human Lymphocyte assessed as micronuclei formation measured per 1000 cells at 50 nM incubated for 72 hrs giemsa staining based analysis (reference value: 4.5 to 17.9); type: toxicity, cell-based; settings: 0.05 µM
Procedure, shortened: as §1

[25] = Partition coefficient, logP of the compound by HPLC-UV analysis; type: physicochemical; settings: octanol/water
[26] = Cytotoxicity against Primary human whole blood cell at 10 to 500 nM incubated for 24 hrs by LDH assay; type: toxicity, cell-based; settings: 0.5 µM, dose 10-500 nM
Procedure, shortened: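 Rat fetal cortical neuron or human whole-blood cultures treated 24 h at 37 °C with aqueous compound at 10–500 nM. LDH released into 100 µL of medium measured by kit as the rate of NAD+ reduction (lactate to pyruvate), absorbance increase at 490 nm. Mitomycin C 10^-7 M as positive control; four independent experiments.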

[27] = Induction of DNA damage in rat Cerebral cortex cell assessed as total DNA damage score at 250 nM incubated for 24 hrs by Comet assay (reference value: 36.8 to 89.2); type: functional, Cerebral cortex neuron

C#CCSC[C@H]1NC(=O)[C@H](Cc2ccc(OC(C)=O)c(OC(C)=O)c2)NC1=O
inhibition (PC-12 [1]): Active | Activity [2]: 6.9 | Kobs [3]: 0.008 h⁻¹ | Activity [4]: 38.1 | inhibition (PC-12 [5]): Active | Activity [6]: 36 | Activity [7]: 0.6 umolequiv/L | Activity [8]: 15.2 mmolequiv/L | Activity [9]: 35.8 | half-life [10]: 47.5 h | Papp A→B at 3 h [11]: 17.4 ×10⁻⁶ cm/s | Activity [12]: 14.7 mmolequiv/L | solubility [13]: 630 µg/mL (≈ 1560 µM) | Kobs [14]: 0.198 h⁻¹ | Activity [15]: 36.3 | Activity [16]: 35.9 | Activity [17]: 0.14 pg/mL | Activity (PC-12 [18]): Active | Activity [19]: Non-Toxic | Activity [20]: 4.9 | Activity [21]: 19.4 mmolequiv/L | Activity [22]: 0.6 umolequiv/L | Activity [23]: 0.6 umolequiv/L | Activity [24]: 4.8 | logP [25]: 0.35 | Activity [26]: Non-Toxic | Activity [27]: 37.6

C=CCSC[C@H]1NC(=O)[C@H](Cc2ccc(OC(C)=O)c(OC(C)=O)c2)NC1=O
inhibition (PC-12 [1]): Active | Activity [2]: 7 | Kobs [3]: 0.029 h⁻¹ | Activity [4]: 37.6 | inhibition (PC-12 [5]): inactive | Activity [6]: 35 | Activity [7]: 0.7 umolequiv/L | Activity [8]: 14.4 mmolequiv/L | Activity [9]: 35.7 | half-life [10]: 30.9 h | Papp A→B at 3 h [11]: 7.5 ×10⁻⁶ cm/s | Activity [12]: 15.1 mmolequiv/L | solubility [13]: 323 µg/mL (≈ 795 µM) | Kobs [14]: 1.03 h⁻¹ | Activity [15]: 36.1 | Activity [16]: 35.7 | Activity [17]: 0.15 pg/mL | Activity (PC-12 [18]): Active | Activity [19]: Non-Toxic | Activity [20]: 5 | Activity [21]: 19.2 mmolequiv/L | Activity [22]: 0.7 umolequiv/L | Activity [23]: 0.7 umolequiv/L | Activity [24]: 4.9 | logP [25]: 0.68 | Activity [26]: Non-Toxic | Activity [27]: 37.4
